# Test results as given in PubChem BioAssay.
# Calls of active or inactive are those of the source.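 Rule for the calls, unless noted: active = fluorescence slope higher than the sample average by over 3 SD (cut at about -0.22 in these data, passing the limit was not always enough); inactive = the rest.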
# What was measured:
# [1] = inhibitors of TNFa-induced NFkB p65 translocation, primary screen, imaging, HUVEC, MLSMR starter and 10KST1 sets (AID 438;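 active = inhibition above 20% together with a positive visual image hit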;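 note: compound added about 3h40 before a 20 min TNFalpha stimulation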;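 for inhibition: signal is the nuclear over cytoplasmic p65 intensity ratio per well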); conditions: HUVEC TNFa-induced p65 nuclear translocation; cell count: measured here: nuclei count (cytotoxicity indicator), at 2.08 µM; inhibition: at 2 µM, stronger effect = higher value, 0% TNFa-plus-vehicle, 100% no-TNFa wells
# [2] = endothelial E-selectin expression blockers – imaging, HUVEC, immunofluorescence, MLSMR starter and 10KST1 sets, primary screen (AID 487;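 active = visually confirmed hit in the image check and inhibition above 20%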;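 for inhibition: signal is fraction of cell area covered by stained E-selectin grains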;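 for nuclei count: 100% = median nuclei count of all wells on the same plate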); conditions: HUVEC TNFalpha-induced E-selectin immunofluorescence imaging, at 2 µM; inhibition: stronger effect = higher value; nuclei count: measured here: cell number, toxicity
# [3] = Primary imaging screen for DUSP6 inhibitors that restore phospho-Erk in transfected HeLa cells, chemical complementation (AID 609;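 active = compounds giving at least 50% inhibition in the cell-based MKP-3 phosphatase rescue imaging test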;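 for inhibition: phospho-Erk level distribution per well compared with pooled transfected vehicle control wells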); conditions: HeLa MKP-3 transfected, phospho-Erk imaging KS statistic, at 10 µM, cells stimulated with TPA for 15 min
# [4] = biological target: Dual specificity protein phosphatase 6 (Homo sapiens) (UniProt Q16828); assay: as above; conditions: HeLa MKP-3 transfected, phospho-Erk imaging KS statistic; at 10 µM; stronger effect = higher value; cells stimulated with TPA for 15 min
# [5] = biological target: Voltage-gated potassium channel subunit beta-2 (Rattus norvegicus) (UniProt P62483); assay: inhibitors of rat Kvbeta2 reductase activity – biochemical, NADPH fluorescence, primary screen (AID 622); conditions: recombinant KvBeta, 4-cyanobenzaldehyde reduction, at 10 µM, stronger effect = higher value;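 note: slope of raw intensity against log time taken from 70 to 1610 s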
# [6] = biological target: Voltage-gated potassium channel subunit beta-2 (Rattus norvegicus) (UniProt P62483); assay: enhancers of rat Kvbeta2 NADPH turnover – biochemical, NADPH fluorescence, primary screen (AID 623;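 active = NADPH fluorescence slope more negative than the mean of all samples by about 3 SD, 99.7% confidence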;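 note: fluorescence intensity change per second fitted from 20 to 320 s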); conditions: Recombinant KvBeta, NADPH fluorescence decrease slope, 10 min; at 10 µM; stronger effect = lower value
# [7] = biological target: Alpha-2C adrenergic receptor (Homo sapiens) (UniProt P18825); assay: compounds altering alpha2C-coupled GIRK flux – cell-based, HEK293 alpha2C/GIRK1/2, thallium flux, primary screen (AID 624;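 active = fluorescence slope after compound addition differing from the mean of all screened samples at 99.7% confidence, in either direction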;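 note: slope of fluorescence ratio to pre-addition baseline per second over 15 to 24 s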); conditions: thallium flux BTC fluorescence, at 10 µM, actives lie on both sides
# [8] = inhibitors of larval lipid processing in zebrafish, primary screen, whole organism, PED6 fluorescence, gall bladder and intestine (AID 686;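 active = a full or partial loss of lipid-probe fluorescence in the fish gall bladder, intestine or both, judged by eye; inactive = no fluorescence loss, or compound toxic to the fish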;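 note: larvae 5 to 7 days old with five fish per well; signal comes from phospholipase A2 cleavage of quenched PED6 carried via bile; overnight exposure to compound and PED6 before scoring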); conditions: Zebrafish larvae PED6 lipid processing, fluorescence scoring; screened at 20 µM (by protocol)
# Method in brief: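 System: live zebrafish larvae aged 5-7 days, whole organism; measure: graded gall bladder and intestinal fluorescence inhibition per well; incubation: overnight exposure; reagent: ingested quenched lipid PED6 at 100 nM; signal: By-eye fluorescence microscopy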
# [9] = loss of swimming-algae plug formation – whole organism, Chlamydomonas reinhardtii, WT vs cilia-less mutant, absorbance, 96-well, primary screen (AID 463189;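 active = inhibition at or above 50% relative to wild type and mutant plate controls; inactive = inhibition below 50%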;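 note: 0% = wild type cc124 cells in DMSO and 100% = ciliumless bld1 mutant cells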); conditions: Chlamydomonas reinhardtii gravitaxis, OD600 absorbance, 2 days; at 10 µM; stronger effect = higher value
# [10] = measured here: cell density z-score
# [11] = measured here: nuclear c-Myc green intensity z-score
# [12] = measured here: nuclear pErk red intensity z-score, stronger effect = higher value
# Voltage-gated potassium channel subunit beta-2 (Rattus norvegicus), sequence (P62483 whole entry, looked up): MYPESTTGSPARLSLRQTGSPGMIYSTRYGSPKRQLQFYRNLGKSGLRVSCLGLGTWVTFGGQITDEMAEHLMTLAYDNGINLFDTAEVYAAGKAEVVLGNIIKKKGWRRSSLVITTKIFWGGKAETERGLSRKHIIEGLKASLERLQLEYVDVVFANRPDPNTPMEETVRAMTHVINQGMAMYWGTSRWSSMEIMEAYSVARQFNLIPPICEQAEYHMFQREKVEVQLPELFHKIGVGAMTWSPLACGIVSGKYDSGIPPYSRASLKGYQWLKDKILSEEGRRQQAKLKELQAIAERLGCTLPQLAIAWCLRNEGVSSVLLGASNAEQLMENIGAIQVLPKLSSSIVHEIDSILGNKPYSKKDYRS
# Alpha-2C adrenergic receptor (Homo sapiens), sequence (P18825 whole entry, looked up): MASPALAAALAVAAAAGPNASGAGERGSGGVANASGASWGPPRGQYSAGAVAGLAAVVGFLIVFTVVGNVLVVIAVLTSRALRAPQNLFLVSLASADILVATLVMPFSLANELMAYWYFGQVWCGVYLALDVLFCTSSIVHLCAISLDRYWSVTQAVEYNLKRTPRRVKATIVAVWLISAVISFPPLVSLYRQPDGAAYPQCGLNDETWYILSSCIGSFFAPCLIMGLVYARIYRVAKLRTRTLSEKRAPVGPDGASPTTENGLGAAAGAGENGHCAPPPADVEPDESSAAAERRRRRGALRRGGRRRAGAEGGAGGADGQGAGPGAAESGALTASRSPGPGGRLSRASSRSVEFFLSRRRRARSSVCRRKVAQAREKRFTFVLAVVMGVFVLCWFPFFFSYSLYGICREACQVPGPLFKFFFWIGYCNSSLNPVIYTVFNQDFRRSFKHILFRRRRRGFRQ
# Dual specificity protein phosphatase 6 (Homo sapiens), sequence (Q16828 whole entry, looked up): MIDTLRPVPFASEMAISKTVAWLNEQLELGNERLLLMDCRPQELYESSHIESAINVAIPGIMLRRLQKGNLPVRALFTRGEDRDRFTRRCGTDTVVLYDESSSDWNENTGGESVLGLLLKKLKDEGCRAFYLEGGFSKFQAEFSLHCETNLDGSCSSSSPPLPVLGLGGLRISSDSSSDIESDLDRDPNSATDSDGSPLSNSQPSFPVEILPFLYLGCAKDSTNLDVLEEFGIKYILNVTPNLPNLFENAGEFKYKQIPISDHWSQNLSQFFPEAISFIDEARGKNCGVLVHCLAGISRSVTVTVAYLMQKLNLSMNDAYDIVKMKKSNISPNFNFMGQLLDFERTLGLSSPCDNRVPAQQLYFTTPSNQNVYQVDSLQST
Compound,cell count [1],inhibition [1],inhibition [2],nuclei count [2] [%],"z-score [3, 10]","z-score [3, 11]","z-score [3, 12]",inhibition [4],fluorescence slope [5],NADPH fluorescence slope [6],slope [7],outcome [8],inhibition [9]
C=C(c1ccc(OCCO)cc1)c1ccc(OCCO)cc1,323,-11% (inactive),-16.1% (inactive),129,0.426,0.397,-0.652,1.6e-07% (inactive),-0.405 (inactive),-0.000129 (inactive),0.00576 (inactive),inactive,13.7% (inactive)
Oc1ccc2c(c1)C1CCCC1(N1CCOCC1)O2 (centres undefined),414,0.7% (inactive),-83.5% (inactive),128,0.996,-0.205,-1.79,3.42% (inactive),-0.458 (inactive),-0.000124 (inactive),0.005 (inactive),inactive,-3.55% (inactive)
CCCc1cc(-c2nc(N)ncc2-c2ccc3c(c2)OCCCO3)c(O)cc1OC,570,-16.3% (inactive),-136% (inactive),122,0.844,-1.91,-0.934,11.9% (inactive),-0.519 (inactive),-5.4e-05 (inactive),0.00422 (inactive),inactive,91.5% (active)
N#Cc1c(N)nc(SCC(=O)NCCc2ccccc2)c(C#N)c1-c1cccs1,441,3.4% (inactive),19.3% (inactive),62.6,-1.05,-0.516,1.34,7.83% (inactive),-0.418 (inactive),-1.6e-05 (inactive),0.00734 (inactive),inactive,-7.92% (inactive)
CNS(=O)(=O)c1cccc2nsnc12,592,-20.7% (inactive),-98.5% (inactive),141,-1.23,0.529,1.87,-15% (inactive),-0.51 (inactive),-3.5e-05 (inactive),0.005 (inactive),inactive,11.1% (inactive)
COc1ccccc1C(=O)NC(=Nc1nc2ccccc2o1)NC(=O)c1ccccc1OC,511,-2.8% (inactive),0.2% (inactive),100,-1.24,-0.586,0.38,-2.91% (inactive),-0.572 (inactive),-9.6e-05 (inactive),0.0126 (inactive),inactive,-7.36% (inactive)
O=c1/c(=C\c2cccn2-c2ccccc2)sc2nc3ccccc3n12,640,-5.8% (inactive),-42.1% (inactive),99.1,-0.282,0.665,0.128,3.56% (inactive),-0.181 (inactive),8.6e-06 (inactive),0.00666 (inactive),inactive,9.26% (inactive)
O=C(c1cccs1)N1CCC(N2CCN(c3ccccc3)CC2)CC1,390,-7.3% (inactive),-50.1% (inactive),119,0.783,0.365,-0.94,11.3% (inactive),-0.378 (inactive),-1.9e-05 (inactive),0.00799 (inactive),inactive,43.7% (inactive)
CNC(=O)c1cc2ccccc2o1,323,-23.3% (inactive),-72.9% (inactive),132,-1.3,-0.443,-1.56,-5.26% (inactive),-0.428 (inactive),-4.2e-05 (inactive),0.00621 (inactive),inactive,32% (inactive)
O=c1oc2c3c4c(cc2c(C(F)(F)F)c1CCN1CCOCC1)CCCN4CCC3,507,-1% (inactive),-59.8% (inactive),160,-0.81,0.512,-1.2,-4.78% (inactive),-0.315 (inactive),-4.5e-05 (inactive),0.0309 (active),inactive,-7.21% (inactive)
CCc1cccc(C)c1N(C(=O)Cn1c(=O)[nH]c2ccccc21)C(C)COC (centres undefined),362,-2.1% (inactive),-33.7% (inactive),97,0.81,-0.372,0.826,5.57% (inactive),-0.546 (inactive),-4.3e-07 (inactive),0.00687 (inactive),inactive,32.6% (inactive)
COc1ccc(-c2cc3nc4n(c(=O)c3s2)CCOC4)cc1,561,-7.1% (inactive),30.7% (inactive),157,-0.862,-0.643,-0.319,-5.26% (inactive),-0.185 (inactive),-1.6e-05 (inactive),0.0053 (inactive),inactive,7.02% (inactive)
CC1(C)NC(=O)N(CC(O)COc2ccccc2C(=O)Nc2ccccc2)C1=O (centres undefined),418,-22.7% (inactive),-2.7% (inactive),93.5,-0.97,1.76,-1.28,14% (inactive),-0.495 (inactive),-0.000337 (inactive),0.00492 (inactive),inactive,18.8% (inactive)
